PKA-R1A act: activates the PKA-R1A holoenzyme complex; P00514+P68181; PKA-R1A dissociation, Cy5-IP20 fluorescence polarization; scaled: DMSO 0%, 113 µM cGMP 100%; activation, % at 11.4 µM; AID 504707; 340,000 tested, 0.083% active;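 active means percent activation above the mean of all tested compounds plus 3 SD, cut at about 19% in these data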;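 further: higher means more PKAc released from R1A so a rise in polarization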
PKA-R2B act: PKA-R2B complex activation; P22694+P31323; PKA-R2B holoenzyme dissociation, Cy5-IP20 fluorescence polarization; R2B truncated from residue 108, S112A mutant; 0% DMSO only, 100% 113 µM cGMP; activation, % at 11.4 µM; 340,000 tested, 0.079% active; AID 504700;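 active means activation above a cutoff set at the mean over all compounds plus 3 SD, cut at about 18% in these data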;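 further: higher means more holoenzyme dissociation and a rise in polarization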
Target sequence (P31323 whole entry, looked up, other chains not shown, the tested form may be a part): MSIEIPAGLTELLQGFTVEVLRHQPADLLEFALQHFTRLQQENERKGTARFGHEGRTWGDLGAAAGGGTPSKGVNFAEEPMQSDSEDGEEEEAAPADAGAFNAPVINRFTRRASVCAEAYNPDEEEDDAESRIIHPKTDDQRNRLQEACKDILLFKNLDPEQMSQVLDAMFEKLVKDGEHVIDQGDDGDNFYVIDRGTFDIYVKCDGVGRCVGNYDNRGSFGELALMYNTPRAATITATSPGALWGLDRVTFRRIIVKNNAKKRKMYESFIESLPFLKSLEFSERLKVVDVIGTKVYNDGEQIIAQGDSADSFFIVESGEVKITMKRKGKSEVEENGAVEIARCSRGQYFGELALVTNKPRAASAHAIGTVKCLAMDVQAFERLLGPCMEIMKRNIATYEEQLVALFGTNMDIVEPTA
MsrA inhibitor: bovine MsrA inhibition; purified bovine MsrA, absorbance read-out; inhibition, % at 15.5 µM; 360,000 tested, 0.75% active; AID 651718; in the data active means inhibition above about 4.5%;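 further: 0% = vehicle wells with enzyme and 100% = reference inhibitor wells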
MsrA act: bovine methionine sulfoxide reductase A activation | 360,000 tested, 0.3% active | AID 602163 | purified bovine MsrA, absorbance read-out | activation, % at 10.6 µM; in the data active means activation above about 7.5%;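 further: 0% = vehicle and 100% = reference activator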
IMP-1 inhibitor: inhibitors of Pseudomonas aeruginosa IMP-1 metallo-beta-lactamase; purified IMP-1, nitrocefin hydrolysis, epi-absorbance fluorescence; inhibition, % at 5.6 µM; 290,000 tested, 0.45% active; AID 1556;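 active means inhibition above the mean plus 3 SD of all compounds in the same screening run, cut at about 4.5% in these data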;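 further: 0% = IMP-1 with DMSO and 100% = DMSO wells lacking enzyme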
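assay system = purified recombinant IMP-1 metallo-beta-lactamase enzyme | schedule = 15 min preincubation plus 25 min reaction at 25 °C | signal = Epi-absorbance fluorescence, 480 nm excitation, 530 nm emission | read-out basis = percent inhibition from optical density relative to buffer-blank wells | controls = IMP-1 with DMSO as 0%, enzyme-free DMSO as 100%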
VIM-2 inh: blocks Pseudomonas aeruginosa VIM-2 metallo-beta-lactamase; purified VIM-2, nitrocefin hydrolysis, epi-absorbance fluorescence; inhibition, % at 5.6 µM; 290,000 tested, 0.89% active; AID 1527;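 active means inhibition above the mean of all tested compounds plus 3 SD, cutoff set per screening run, cut at about 7.5% in these data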;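 further: red hydrolysis product quenches plate fluorescence so inhibitors raise well fluorescence; 0% = enzyme with DMSO and 100% = DMSO without enzyme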
R1A FP artifact: counter-screen for PKA-R1A activators: fluorescence polarization artifacts; activation, % at 11.4 µM; shares compounds with PKA-R1A act; Cy5-IP20 peptide alone, fluorescence polarization artifact counterscreen; 280 tested, 7% active;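 active means mean activation over triplicate runs exceeds the adjusted cutoff derived for the parent primary screen, cut at about 19% in these data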;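 further: no PKA protein present so any polarization rise reflects compound interference; 0% = tracer peptide mix alone and 100% = mix with added PKA catalytic subunit; higher means stronger polarization artifact and likely false positive in parent screen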
PKA-R1A confirm: PKA-R1A complex activation, confirmation; shares compounds with PKA-R1A act; Cy5-IP20 fluorescence polarization, PKA-R1A holoenzyme dissociation; activation, % at 11.4 µM; 280 tested, 9% active; AID 504800;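 active means mean activation over replicate wells exceeds the adjusted hit threshold taken from the earlier primary screen, cut at about 20% in these data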;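 further: 0% = holoenzyme mix with DMSO only and 100% = cGMP-activated control wells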
* = called active by the depositor. This is a sample that favours compounds with a hit; in the whole collection about 2.1% have one here.

What do the screens show for `CN(CCOc1ccc(Cl)cc1)C(=O)c1ccccc1SCC(=O)N1CCCC1`?
PKA-R1A act: 21*; PKA-R2B act: 8; MsrA inhibitor: 0; MsrA act: -3; R1A FP artifact: 8; PKA-R1A confirm: 2

What do the screens show for `CCCCNC(=O)CCn1c(=O)c2ccccc2n(Cc2ccc(F)cc2)c1=O`?
PKA-R1A act: 22*; PKA-R2B act: 11; MsrA inhibitor: -1; MsrA act: -4; IMP-1 inhibitor: -1; VIM-2 inh: -1; R1A FP artifact: 0; PKA-R1A confirm: -3

Results for CCOC(=O)c1c(NC(=O)COC(=O)c2cccnc2OCC)sc(C(=O)N(CC)CC)c1C ?
PKA-R1A act: -10; PKA-R2B act: -7; MsrA inhibitor: 0; MsrA act: -8

How did COc1cccc(C2CC(c3cccs3)=NN2C(=O)c2ccco2)c1O (stereo unspecified) do in these assays?
PKA-R1A act: -2; PKA-R2B act: -2; MsrA inhibitor: 2; MsrA act: -5; IMP-1 inhibitor: -4; VIM-2 inh: -5

Results for O=C(CCC(=O)c1ccccc1)Nc1ccc(C(=O)O)cc1 ?
PKA-R1A act: 19*; PKA-R2B act: -1; MsrA inhibitor: 0; MsrA act: 4; IMP-1 inhibitor: -3; VIM-2 inh: -1; R1A FP artifact: 1; PKA-R1A confirm: -1

Results for O=C(Nc1cccnc1)c1ccc(CSc2ccc(Cl)cc2)o1 ?
MsrA inhibitor: -1

What do the screens show for `CCN(CC(=O)Nc1c(F)cccc1F)C(=O)c1nn(C)c(=O)c2ccccc12`?
PKA-R1A act: 4; PKA-R2B act: 6; MsrA inhibitor: 1; MsrA act: -2

How did Cc1cc(NCCO)nc(-n2nc(C)cc2C)n1 do in these assays?
PKA-R1A act: 22*; PKA-R2B act: 8; MsrA inhibitor: 0; MsrA act: -3; IMP-1 inhibitor: -6; VIM-2 inh: 6; R1A FP artifact: -3; PKA-R1A confirm: -1

What do the screens show for `Nc1nc(SCC(=O)Nc2ccc3c(c2)CCC3)n[nH]1`?
PKA-R1A act: 19*; PKA-R2B act: -5; MsrA inhibitor: -2; MsrA act: -11; IMP-1 inhibitor: -3; VIM-2 inh: -3; R1A FP artifact: 6; PKA-R1A confirm: 1

How did O=C(NCCN1C(=O)S/C(=C\c2ccc(OC(F)F)cc2)C1=O)C1=COCCO1 do in these assays?
PKA-R1A act: -4; PKA-R2B act: -10; MsrA act: -5

What do the screens show for `Cc1ccc(NC(=O)CSc2nc3ccccc3c(=O)n2CC2CCCO2)cc1` (stereo unspecified)?
PKA-R1A act: 19*; PKA-R2B act: 3; MsrA inhibitor: 0; MsrA act: -2; IMP-1 inhibitor: -2; VIM-2 inh: -1; R1A FP artifact: -4; PKA-R1A confirm: 3

How did COc1ccc(OC)c(C2C(C(=O)c3ccco3)=C(O)C(=O)N2CCN2CCOCC2)c1 (stereo unspecified) do in these assays?
PKA-R1A act: 19*; PKA-R2B act: 2; MsrA inhibitor: 1; MsrA act: -3; IMP-1 inhibitor: -2; VIM-2 inh: 1; R1A FP artifact: 2; PKA-R1A confirm: 3

How did Cc1ccc(N/N=C2/CCCNC2=O)cc1 do in these assays?
PKA-R1A act: -4; PKA-R2B act: -4; MsrA inhibitor: 0; MsrA act: -10; IMP-1 inhibitor: -6; VIM-2 inh: 1

What do the screens show for `c1ccc(CNc2nc3ccccc3n3cnnc23)cc1`?
PKA-R1A act: -5; PKA-R2B act: -9; MsrA inhibitor: 2; MsrA act: -2; IMP-1 inhibitor: -4; VIM-2 inh: -4

Bioassay records (PubChem BioAssay)
